Assays:
[1] = measured by this polymer-water method; cited from earlier work
[2] = Determination of log Ppw and pKa by polymer film; assay type: physicochemical; details: both UHPLC and plate reader; p>0.05
How it was run: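 The solute, in 20 mM phosphate-citrate, 20 mM phosphate or TFA buffers (pH 0.9–10.0), was added over the films and shaken at 500 rpm, 25 °C, to equilibrium. The aqueous supernatant was quantified by C18 UHPLC or plate-reader UV at 343 nm. Dpw came from initial versus equilibrium aqueous concentration and phase ratio. Ppw and pKa were derived across pH. Duplicates, SEM.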

Ppw− (conditional partition coefficient of the anionic form) [2]	Structure (SMILES)	log P [1]
–	Clc1ccc(COC(Cn2ccnc2)c2ccc(Cl)cc2Cl)cc1 (centres unmarked) [econazole]	4.83
statistically zero	CC1=CC(c2ccccc2)=NS(=O)(=O)N1 [2H-1,2,6-thiadiazine, 3-methyl-5-phenyl-, 1,1-dioxide]	–
